Data set [1] in a line: Permeability Coefficient in hexadecane membranes model. In kind it is ADME, cell membranes. Conditions: not told. Summed up:
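Hexadecane (5% v/v in hexane) was loaded onto 0.4 µm polycarbonate filters, and the hexane was evaporated for ≥1 h at RT. Drug in HBSS/25 mM HEPES pH 7.4 was placed donor side, with pH 7.4 buffer receiver side, at 37°C and 500 rpm stirring. Receiver sampled over 10–120 min.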

A short description of data set [2]: Fraction absorbed in human intestine after oral administration compound was measured. In kind it is ADME, tissue-based.
Data set [3] is described as follows: Permeability Coefficient in Caco-2 cell culture model. In kind it is ADME, cell-based. Conditions: human.
Data set [4] is described as follows: Permeability Coefficient in 2/4/A1 cell model. It counts as ADME, cell-based, Homo sapiens.

Where a SMILES comes first, the peptide text is derived from it.

For the compound `CN(Cc1cnc2nc(N)nc(N)c2n1)c1ccc(C(=O)NC(CCC(=O)O)C(=O)O)cc1` (single isomer, unassigned) [METHOTREXATE], the Papp came to 0.02 ×10⁻⁶ cm/s in data set [1], 0.03 ×10⁻⁶ cm/s in data set [3] and 5.2 ×10⁻⁶ cm/s in data set [4]. This compound also displayed a Fa in data set [2] of 59%.
In data set [2], `Nc1nc2c(ncn2COCCO)c(=O)[nH]1` [ACYCLOVIR] came in with a Fa of 19%. For the same compound, the Papp was 0.034 cm/s · 10E6 in the data set filed under Homo sapiens, 0.38 ×10⁻⁶ cm/s in data set [3] and 8.2 ×10⁻⁶ cm/s in data set [4].
Turning to `C=CCc1ccccc1OCC(O)CNC(C)C` (configuration not stated) [ALPRENOLOL], the results for the Papp in data set [1] and in data set [4] were 160 ×10⁻⁶ cm/s and 290 ×10⁻⁶ cm/s, respectively.
For `Cc1cc(=O)n(-c2ccccc2)n1C` [ANTIPYRINE] the same measures were 11 ×10⁻⁶ cm/s and 250 ×10⁻⁶ cm/s.
Take `CN/C(=N/CCSCc1nc[nH]c1C)NC#N` [CIMETIDINE]: the Papp in data set [1] was determined as 0.085 ×10⁻⁶ cm/s; in data set [3] it was 0.67 ×10⁻⁶ cm/s; in data set [4], 39 ×10⁻⁶ cm/s. Besides, the Fa in data set [2] came to 80%.
Consider `O=P(O)(O)C(Cl)(Cl)P(=O)(O)O` [CLODRONIC ACID], for which the figures for the Papp in data set [1], in data set [3] and in data set [4] were 12 ×10⁻⁶ cm/s, 0.059 ×10⁻⁶ cm/s and 4.5 ×10⁻⁶ cm/s, respectively. In data set [2], this compound had a Fa of 3%.
The like results for `CN1CC(=O)NC1=N` [CREATININE] were, in that order, 0.12 ×10⁻⁶ cm/s, 1.2 ×10⁻⁶ cm/s, 21 ×10⁻⁶ cm/s and 70%.
For the compound `O=c1[nH]cnc2c1ncn2[C@H]1CC[C@@H](CO)O1` [DIDANOSINE], the values for the Papp in data set [1], in data set [3] and in data set [4] were 0.099 ×10⁻⁶ cm/s, 0.25 ×10⁻⁶ cm/s and 14 ×10⁻⁶ cm/s, respectively. This compound displayed a Fa in data set [2] of 42%.
Take `C[C@H]1O[C@@H](O[C@H]2[C@@H](O)C[C@H](O[C@H]3[C@@H](O)C[C@H](O[C@H]4CC[C@@]5(C)[C@H](CC[C@@H]6[C@@H]5C[C@@H](O)[C@]5(C)[C@@H](C7=CC(=O)OC7)CC[C@]65O)C4)O[C@@H]3C)O[C@@H]2C)C[C@H](O)[C@@H]1O` [DIGOXIN]: the Papp in data set [1] was 0.12 ×10⁻⁶ cm/s; in data set [3], 1.3 ×10⁻⁶ cm/s; in data set [4], 6.7 ×10⁻⁶ cm/s. The Fa in data set [2] came to 81%.
As for `O=C(O)P(=O)(O)O` [FOSCARNET], the results for the Papp in data set [1], in data set [3] and in data set [4] were 0.36 ×10⁻⁶ cm/s, 0.043 ×10⁻⁶ cm/s and 9.5 ×10⁻⁶ cm/s, respectively. Besides, the Fa in data set [2] was 17%.
In data set [2], `Nc1nc(O)c2ncn(COC(CO)CO)c2n1` [GANCICLOVIR] had a Fa of 5%.
With `CN(CC(=O)O)C(=O)CN` [GLYCYLSARCOSINE] (HELM PEPTIDE1{G.[Sar]}$$$$V2.0), the figures for the Papp in data set [1], in data set [3] and in data set [4] were 0.25 ×10⁻⁶ cm/s, 0.5 ×10⁻⁶ cm/s and 11 ×10⁻⁶ cm/s, respectively. The Fa in data set [2] was 100%.
Regarding `OC[C@H]1O[C@@H](O[C@@H]2[C@@H](CO)O[C@](O)(CO)[C@H]2O)[C@H](O)[C@@H](O)[C@H]1O` [LACTULOSE], the Papp stood at 0.081 ×10⁻⁶ cm/s in data set [1] and 8.9 ×10⁻⁶ cm/s in data set [4]. Also, in data set [2], the Fa is 1%.
As for `Nc1nc(=O)c2ncn([C@@H]3C[C@H](CO)[C@H]3CO)c2[nH]1` [LOBUCAVIR], the Papp in data set [1] amounted to 0.057 ×10⁻⁶ cm/s; in data set [3] it was 0.88 ×10⁻⁶ cm/s; in data set [4], 14 ×10⁻⁶ cm/s. Moreover, the Fa in data set [2] worked out at 50%.
For the compound `OC[C@@H](O)[C@@H](O)[C@H](O)[C@H](O)CO` [MANNITOL], the Papp in data set [1] stood at 0.17 ×10⁻⁶ cm/s; in data set [4], 11 ×10⁻⁶ cm/s.
`CN(C)C(=N)N=C(N)N` [METFORMIN]: the results for the Papp in data set [1], in data set [3] and in data set [4] were 0.51 ×10⁻⁶ cm/s, 0.66 ×10⁻⁶ cm/s and 20 ×10⁻⁶ cm/s, respectively.
Take `Cc1ccccc1N1C(=O)c2cc(S(N)(=O)=O)c(Cl)cc2NC1C` (configuration not stated) [METOLAZONE]: the Papp was determined as 1.1 ×10⁻⁶ cm/s in data set [1], 4.3 ×10⁻⁶ cm/s in data set [3] and 14 ×10⁻⁶ cm/s in data set [4]. The Fa in data set [2] was determined as 64%.
Regarding `COCCc1ccc(OCC(O)CNC(C)C)cc1` (configuration not stated) [METOPROLOL], the results for the Papp in data set [1] and in data set [4] were 8.6 ×10⁻⁶ cm/s and 190 ×10⁻⁶ cm/s, respectively.
With `O=C1c2c(O)ccc(O)c2C(=O)c2c(NCCNCCO)ccc(NCCNCCO)c21` [MITOXANTRONE], the Papp in data set [1] is 0.74 ×10⁻⁶ cm/s; in data set [3] it was 2.3 ×10⁻⁶ cm/s; in data set [4] it was 7.3 ×10⁻⁶ cm/s.
In the case of `CC(C)(C)NCC(O)COc1cccc2c1C[C@H](O)[C@H](O)C2` (some centres not stated) [NADOLOL], the Papp in data set [1] came out at 0.032 ×10⁻⁶ cm/s; in data set [3], 0.28 ×10⁻⁶ cm/s; in data set [4], 14 ×10⁻⁶ cm/s. Besides, the Fa in data set [2] is 30%.
For `O=C(O)c1cc(/N=N/c2ccc(O)c(C(=O)O)c2)ccc1O` [OLSALAZINE], the values for the Papp in data set [1], in data set [3] and in data set [4] were 12 ×10⁻⁶ cm/s, 0.05 ×10⁻⁶ cm/s and 4.5 ×10⁻⁶ cm/s, respectively. The Fa in data set [2] was found to be 3%.
In the case of `CC(C)NCC(O)COc1cccc2[nH]ccc12` (configuration not stated) [PINDOLOL], the Papp in data set [1] stood at 0.73 ×10⁻⁶ cm/s; in data set [4], 67 ×10⁻⁶ cm/s.
With `CC(C)NCC(O)COc1cccc2ccccc12` (configuration not stated) [PROPRANOLOL], the figures for the Papp in data set [1], in data set [3] and in data set [4] were 58 ×10⁻⁶ cm/s, 204 ×10⁻⁶ cm/s and 240 ×10⁻⁶ cm/s, respectively. In data set [2], this compound had a Fa of 100%.
As for `OC[C@H]1O[C@H](OC[C@H]2O[C@H](O[C@]3(CO)O[C@H](CO)[C@@H](O)[C@@H]3O)[C@H](O)[C@@H](O)[C@@H]2O)[C@H](O)[C@@H](O)[C@H]1O` [RAFFINOSE], the Papp in data set [1] was found to be 0.051 ×10⁻⁶ cm/s; in data set [4], 5.9 ×10⁻⁶ cm/s. In addition, the Fa in data set [2] amounted to 0%.
On to `O=C(O)c1cc(/N=N/c2ccc(S(=O)(=O)Nc3ccccn3)cc2)ccc1O` [SULFASALAZINE], for which, in data set [2], the Fa turned out to be 12%. Moreover, the Papp in the data set listed under Homo sapiens is 0.028 cm/s · 10E6; in data set [4], 9.6 ×10⁻⁶ cm/s.
The compound `CCN1CCCC1CNC(=O)c1cc(S(N)(=O)=O)ccc1OC` (configuration not stated) [SULPIRIDE] returned a Fa in data set [2] of 30%. Further, the Papp in data set [4] worked out at 11 ×10⁻⁶ cm/s.
With `CC(C)(C)NCC(O)c1cc(O)cc(O)c1` (configuration not stated) [TERBUTALINE], the Papp came to 0.96 ×10⁻⁶ cm/s in data set [1], 0.23 ×10⁻⁶ cm/s in data set [3] and 41 ×10⁻⁶ cm/s in data set [4]. This compound also displayed a Fa in data set [2] of 73%.
With `CC(C)[C@H](N)C(=O)OCCOCn1cnc2c(=O)[nH]c(N)nc21` [VALACYCLOVIR], the Papp in data set [1] turned out to be 0.39 ×10⁻⁶ cm/s; in data set [3], 2.3 ×10⁻⁶ cm/s; in data set [4] it was 35 ×10⁻⁶ cm/s. Besides, in data set [2], the Fa turned out to be 36%.

(Values after ChEMBL document CHEMBL1145178, “Exploring the role of different drug transport routes in permeability screening” (J Med Chem, 2005).)
